Experimental data collected from several papers.
ABL1 F317L phosphorylated: Tyrosine-protein kinase ABL1, phosphorylated (ABL1, Homo sapiens, UniProt P00519, F317L)
ABL1 F317L non-phosphorylated: Tyrosine-protein kinase ABL1, non-phosphorylated (ABL1, Homo sapiens, UniProt P00519, F317L)
ABL1 E255K phosphorylated: Tyrosine-protein kinase ABL1, phosphorylated (ABL1, Homo sapiens, UniProt P00519, E255K)
ABL1 non-phosphorylated: Tyrosine-protein kinase ABL1, non-phosphorylated (ABL1, Homo sapiens, UniProt P00519)
ABL1 Q252H phosphorylated: Tyrosine-protein kinase ABL1, phosphorylated (ABL1, Homo sapiens, UniProt P00519, Q252H)
ABL1 M351T phosphorylated: Tyrosine-protein kinase ABL1, phosphorylated (ABL1, Homo sapiens, UniProt P00519, M351T)

| Structure (SMILES) | target | effect on | method | tested at | remaining binding |
| --- | --- | --- | --- | --- | --- |
| Cc1cnc(Nc2ccc(C(=O)N3CCC(N4CCCC4)CC3)cc2)nc1-c1cc2ccccc2s1 | ABL1 F317L phosphorylated | binding | competition with immobilised ligand | 1 µM | 21% |
| CSc1cccnc1N1CCN(Cc2nc3ccccc3[nH]2)CC1 | ABL1 F317L non-phosphorylated | cell-free assay | competition with immobilised ligand | 1 µM | 100% |
| Nc1ncc2c(n1)-c1c([nH]c3ccc(C#CC4CC4)cc13)CCCC2 | ABL1 E255K phosphorylated | binding | competition with immobilised ligand | 1 µM | 100% |
| CS(=O)(=O)NCC[C@H](NC(=O)c1cncc2c1cnn2-c1ccc(F)cc1)c1ccnc(S(C)(=O)=O)c1 | ABL1 E255K phosphorylated | binding | competition with immobilised ligand | 1 µM | 93% |
| O=C(Nc1c[nH]nc1C(=O)NC1CCNCC1)c1cc(F)cc(F)c1 | ABL1 non-phosphorylated | binding | competition with immobilised ligand | 1 µM | 98% |
| O=C(N1CCS(=O)(=O)CC1)N1C[C@H](c2ccc(OC(F)(F)F)cc2)C[C@H](c2nc(C3CC3)no2)C1 | Tyrosine-protein kinase ABL1, phosphorylated (ABL1, Homo sapiens, UniProt P00519, H396P) | cell-free assay | competition with immobilised ligand | 1 µM | 100% |
| C=CC(=O)N1CCC(C(=O)NCC(=O)N2CCN(c3nc(-c4cnc(N)nc4C(F)F)nc(N4CCOCC4)n3)CC2)CC1 | Tyrosine-protein kinase ABL1, phosphorylated (ABL1, Homo sapiens, UniProt P00519, Y253F) | binding | competition with immobilised ligand | 1 µM | 90% |
| CN(C)c1nccc(-c2cnn3ncccc23)n1 | ABL1 non-phosphorylated | binding | competition with immobilised ligand | 1 µM | 98% |
| COc1ncc2cc3ccccc3nc2c1C#N | Tyrosine-protein kinase ABL1, phosphorylated (ABL1, Homo sapiens, UniProt P00519, T315I) | cell-free assay | competition with immobilised ligand | 5 µM | 89% |
| CC1CCCN1c1nccc(-c2cnn3ncccc23)n1 (centres unmarked) | Tyrosine-protein kinase ABL1 (ABL1, Homo sapiens, UniProt P00519, F317L) | binding | – | 1 µM | 96% |
| O=C(c1ccc(Nc2ncc(Cl)c(-c3ccc(Cl)s3)n2)cc1)N1CCC(N2CCCC2)CC1 | ABL1 F317L phosphorylated | binding | competition with immobilised ligand | 1 µM | 58% |
| COc1cnc(Nc2cccc(S(N)(=O)=O)c2)nc1N1CCN(c2ccccc2)C(=O)C1 | ABL1 Q252H phosphorylated | binding | competition with immobilised ligand | 1 µM | 87% |
| C[C@H](c1cccc(C#N)c1)n1cc(Cl)cc(C(N)=O)c1=N | ABL1 Q252H phosphorylated | cell-free assay | competition with immobilised ligand | 1 µM | 84% |
| O=C(c1ccc(Nc2nccc(-c3cc4ccccc4s3)n2)cc1)N1CCC(N2CCCC2)CC1 | Tyrosine-protein kinase ABL1, non-phosphorylated (ABL1, Homo sapiens, UniProt P00519, T315I) | binding | competition with immobilised ligand | 1 µM | 2% |
| CN(c1nccc(-c2cnn3ncccc23)n1)C1CC1 | Tyrosine-protein kinase ABL1, phosphorylated (ABL1, Homo sapiens, UniProt P00519) | binding | – | 1 µM | 99% |
| COc1cnc(Nc2cccc(S(N)(=O)=O)c2)nc1N1CCN(c2ccccc2)CC1 | Tyrosine-protein kinase ABL1, phosphorylated (ABL1, Homo sapiens, UniProt P00519, F317I) | binding | competition with immobilised ligand | 1 µM | 98% |
| O=C(NCCCN1CCOCC1)c1ccc(Nc2ncc(Cl)c(-c3ccc(Cl)s3)n2)cc1 | ABL1 F317L non-phosphorylated | binding | competition with immobilised ligand | 1 µM | 71% |
| O=C(NC[C@@H]1[C@H]2CN(C(=O)OCc3cc(C(F)(F)F)cc(C(F)(F)F)c3)C[C@@H]12)c1ccc2[nH]nnc2c1 | ABL1 E255K phosphorylated | binding | competition with immobilised ligand | 1 µM | 92% |
| N[C@@H]1CCN(c2nccc(-c3cnn4ncccc34)n2)C1 | Tyrosine-protein kinase ABL1 (ABL1, Homo sapiens, UniProt P00519, Q252H) | binding | – | 1 µM | 74% |
| CN1CCN(c2cnc3c(C4CCN(C(=O)c5ccc(OC(F)(F)F)cc5N)CC4)ncnc3c2)CC1 | ABL1 E255K phosphorylated | binding | competition with immobilised ligand | 1 µM | 98% |
| O=C(NCC1CCOCC1)c1n[nH]cc1NC(=O)c1c(F)cccc1F | ABL1 M351T phosphorylated | binding | competition with immobilised ligand | 1 µM | 91% |
| O=C(NCc1ncc(C(F)(F)F)cc1Cl)c1ccc2c(c1)C1(CCS(=O)(=O)CC1)[C@@H](C1CC1)N2S(=O)(=O)c1ccc(F)cc1 | ABL1 M351T phosphorylated | cell-free assay | competition with immobilised ligand | 1 µM | 94% |
| CCN1CCN(Cc2ccc(C(=O)Nc3ccc(C)c(Oc4ccc5c(c4)CC(=O)N5)c3)cc2C(F)(F)F)CC1 | Tyrosine-protein kinase ABL1, non-phosphorylated (ABL1, Homo sapiens, UniProt P00519, F317I) | binding | competition with immobilised ligand | 1 µM | 1% |
